CendR NRP1 mod – modulators of CendR peptide binding to NRP-1, primary screen, biochemical, fluorescence polarization, uHTS | Neuropilin-1 (Homo sapiens), O14786 | FAM-RPARPAR peptide binding to NRP-1 | inhibition, % at 25 µM | 360,000 compounds, 0.85% hits | AID 602438, 2012;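 active means inhibition or corrected inhibition above about 18%, plus a signal ratio from 0.5 to 1.5, limit read from the data, passing the limit was not always enough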
CaV13 FRET inh – Primary screen for inhibitors of IQ motif and Ca2+-dependent inactivation inhibitor domain binding in CACNA1D, Förster resonance energy transfer in living cells, … | HEK cells, CFP/YFP FRET ICDI-IQ, plate reader, 10 min; percent FRET-ratio fall versus neutral wells | inhibition, % at 12.3 µM | 340,000 compounds, 0.098% hits | AID 743397;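 active means mean replicate inhibition of at least 30% and at least 1% of replicates passing that level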;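 further: 0% = median of the neutral control wells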
FAS-TE inh – FAS thioesterase domain inhibitors, primary screen, biochemical, fluorescence intensity, uHTS; Fatty acid synthase (Homo sapiens), P49327; recombinant FAS-TE, OMFH fluorogenic substrate, fluorescence endpoint; inhibition, % at 15 µM; 360,000 compounds, 0.67% hits;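 active means compounds whose normalised, plate-corrected inhibition of enzyme fluorescence in the single-dose primary screen is 50% or more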;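 further: 0% = DMSO with enzyme and 100% = substrate without enzyme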
ADAM17 inh – ADAM17 inhibitors, primary screen, biochemical, QFRET | inhibition, % at 6.95 µM | Disintegrin and metalloproteinase domain-containing protein 17 (Homo sapiens), P78536 | recombinant ADAM17, EDANS/DABCYL FRET peptide cleavage | 370,000 compounds, 0.83% hits;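 active means inhibition above the mean of compounds lying between control limits plus 3 SD, set per campaign, cut at about 8.5% in these data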;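 further: 0% = DMSO-only wells as the low control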
Arr AP2 block – inhibitors of beta-arrestin/AP2 binding, primary screen, biochemical, GPCR trafficking, flow cytometry. 340,000 compounds, 0.31% hits. beta-arrestin 1 C-terminal peptide binding to AP2 beta2-adaptin appendage (human). inhibition, % at 10 µM. FITC-arrestin peptide / GST-AP2 beads; AP2 beta2 appendage carries R879A mutation;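 active means inhibition above a set limit, near 3 SD of compounds lacking own fluorescence, cut at about 54% in these data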;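 further: plate controls were DMSO wells for no effect and 5 µM unlabelled arrestin peptide for full effect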
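Assay system: GST-AP2 R879A bound to glutathione beads, E. coli-expressed; Medium: PBS with 0.05% Tween 20 and 0.1% BSA; Also added: fluorescein-tagged arrestin peptide at 50 nM final; Timing: 12 min plus 1 h, RT; Measured by: flow cytometry, FL1 (488/535 nm); Evaluation: percent drop in bead-associated FITC signal.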
ADAM10 inh – human ADAM10 inhibitors, primary screen, biochemical, QFRET, HTS. Disintegrin and metalloproteinase domain-containing protein 10 (Homo sapiens), O14672. recombinant ADAM10, EDANS/DABCYL FRET peptide cleavage, 3 h. inhibition, % at 7 µM. 370,000 compounds, 0.62% hits;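 active means inhibition above a per-campaign cutoff equal to the mean of compounds falling between control-based bounds plus 3 SD, cut at about 20% in these data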;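 further: 0% = DMSO wells while the 100% control is not disclosed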
FAS-TE conf – FAS thioesterase domain inhibitors, confirmation, biochemical, fluorescence intensity, single concentration; inhibition, % at 15 µM; recombinant FAS-TE, OMFH fluorogenic substrate; 2,300 compounds, 45% hits; shares compounds with FAS-TE inh;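 active means compounds inhibiting the enzyme by at least 50% at 15 µM in any one of the replicates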;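 further: 0% = enzyme with DMSO only and 100% = wells lacking enzyme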
* = called active by the depositor. This is a sample that favours compounds with a hit; in the whole collection about 2.9% have one here.

For CCOCCCn1c(=NC(=O)c2ccco2)c(C(=O)OCC)cc2c(=O)n3cccc(C)c3nc21 the results were CendR NRP1 mod -6, CaV13 FRET inh 10, FAS-TE inh 67*, ADAM17 inh inactive, Arr AP2 block 5, ADAM10 inh inactive and FAS-TE conf 2.
`COc1cccc(CNc2cc(C)ccn2)c1O` gave CendR NRP1 mod 15, CaV13 FRET inh -6, FAS-TE inh -2, ADAM17 inh -1, Arr AP2 block 2 and ADAM10 inh 1.
CCN(CC)S(=O)(=O)c1cc(NC(=O)C2CCN(c3ncnc4sc(C)c(C)c34)CC2)ccc1Cl was read as CendR NRP1 mod 4, CaV13 FRET inh -6, FAS-TE inh 30, ADAM17 inh 0, Arr AP2 block -20 and ADAM10 inh 1.
CC1=C(C(=O)N2CCCCCC2)CC(CC(=O)NCc2cccs2)C(=O)N1Cc1ccccc1 (centres undefined) was read as CendR NRP1 mod -1, CaV13 FRET inh -4, FAS-TE inh -4, ADAM17 inh 1 and ADAM10 inh -12.
Cc1sc(NC(=O)Cc2ccc3c(c2)OCO3)nc1-c1ccc2c(c1)CCN2C(=O)c1ccccc1F was read as CendR NRP1 mod 6, CaV13 FRET inh -2, FAS-TE inh 81*, ADAM17 inh -2, Arr AP2 block 15, ADAM10 inh 0 and FAS-TE conf 14.
Screening Cc1nc(Sc2ccc(Br)cc2)c(C#N)c(C)c1[N+](=O)[O-] returned CendR NRP1 mod 1, CaV13 FRET inh -5, FAS-TE inh 61*, ADAM17 inh 0, Arr AP2 block 10, ADAM10 inh 2 and FAS-TE conf 35.
CC(c1ccccc1)N1CC[C@H]2C=CC[C@@H](C(=O)Nc3ccc(F)c(F)c3)[C@H]2C1=O (some centres undefined) was read as ADAM17 inh -3 and ADAM10 inh -3.
Screening O=S1(=O)c2ccc(N3CCCC3)cc2Oc2ccccc2CN1Cc1cn(Cc2cccc(F)c2)nn1 returned ADAM17 inh -4 and ADAM10 inh -2.
Screening Cc1ccc(CNC(=O)c2ccc(N3CCC4(CC3)CC(c3ccccc3)=NO4)c(NC(=O)c3c(Cl)cccc3Cl)c2)cc1 returned CendR NRP1 mod 12, CaV13 FRET inh -8, FAS-TE inh 63*, ADAM17 inh 3, Arr AP2 block 3, ADAM10 inh 8 and FAS-TE conf 21.
`O=C(/C=C/c1ccc(Cl)cc1Cl)N1CCN(c2ccc([N+](=O)[O-])c(N3CCOCC3)c2)CC1` gave CendR NRP1 mod 8, CaV13 FRET inh -5, FAS-TE inh 65*, ADAM17 inh 1, Arr AP2 block 1, ADAM10 inh 0 and FAS-TE conf 16.
For CC1(c2ccccc2)NC(=O)N(CC(=O)Nc2ccc3c(c2)OCO3)C1=O (centres undefined) the results were CendR NRP1 mod 0, CaV13 FRET inh -3, FAS-TE inh -9, ADAM17 inh 0, Arr AP2 block 51 and ADAM10 inh -5.
